Experiment [1] can be described thus: inhibitors of TNFa-induced NFkB p65 translocation, primary screen, imaging, HUVEC, MLSMR starter and 10KST1 sets (AID 438;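 active = inhibition above 20% together with a positive visual image hit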;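 note: compound added about 3h40 before a 20 min TNFalpha stimulation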;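 for inhibition: signal is the nuclear over cytoplasmic p65 intensity ratio per well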). The note with it: HUVEC TNFa-induced p65 nuclear translocation; cell count: measured here: nuclei count (cytotoxicity indicator), at 2.08 µM; inhibition: at 2 µM, stronger effect = higher value, 0% TNFa-plus-vehicle, 100% no-TNFa wells.
Experiment [2] in a line: inhibitors of E-selectin induction by TNFa, primary screen, imaging, HUVEC, immunofluorescence, MLSMR starter and 10KST1 sets (AID 487;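 active = visually confirmed hit in the image check and inhibition above 20%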;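 for inhibition: signal is fraction of cell area covered by stained E-selectin grains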;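 for nuclei count: 100% = median nuclei count of all wells on the same plate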). The note with it: HUVEC TNFalpha-induced E-selectin immunofluorescence imaging, at 2 µM; inhibition: stronger effect = higher value; nuclei count: measured here: cell number, toxicity.
A short description of experiment [3]: DUSP6 inhibitors restoring Erk phosphorylation by chemical complementation, primary imaging in DUSP6-transfected HeLa (AID 609;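 active = compounds giving at least 50% inhibition in the cell-based MKP-3 phosphatase rescue imaging test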;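 for inhibition: phospho-Erk level distribution per well compared with pooled transfected vehicle control wells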). Conditions: HeLa MKP-3 transfected, phospho-Erk imaging KS statistic, at 10 µM, cells stimulated with TPA for 15 min.
In experiment [4] the target is Dual specificity protein phosphatase 6 (Homo sapiens) (UniProt Q16828). The description is as above. Conditions: HeLa MKP-3 transfected, phospho-Erk imaging KS statistic; at 10 µM; stronger effect = higher value; cells stimulated with TPA for 15 min.
The target of experiment [5] is Voltage-gated potassium channel subunit beta-2 (Rattus norvegicus) (UniProt P62483). The experiment is described as follows: KvBeta enzyme negative modulators, primary screen, biochemical, NADPH fluorescence (AID 622;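 active = fluorescence slope higher than the sample average by over 3 SD, cut at about -0.22 in these data, passing the limit was not always enough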;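 note: slope of raw intensity against log time taken from 70 to 1610 s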). The note with it: recombinant KvBeta, 4-cyanobenzaldehyde reduction, at 10 µM, stronger effect = higher value.
For experiment [6] the target is unchanged. The experiment is described as follows: KvBeta positive modulators, primary screen, biochemical, NADPH fluorescence (AID 623;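 active = NADPH fluorescence slope more negative than the mean of all samples by about 3 SD, 99.7% confidence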;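 note: fluorescence intensity change per second fitted from 20 to 320 s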). Conditions: Recombinant KvBeta, NADPH fluorescence decrease slope, 10 min; at 10 µM; stronger effect = lower value.
Experiment [7] deals with Alpha-2C adrenergic receptor (Homo sapiens) (UniProt P18825). Put plainly: modulators of alpha2C/GIRK thallium flux, primary screen, cell-based, HEK293 alpha2C/GIRK1/2 (AID 624).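 Note: slope of fluorescence ratio to pre-addition baseline per second over 15 to 24 s.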 Conditions: thallium flux BTC fluorescence, at 10 µM, actives lie on both sides.
The nature of experiment [8]: inhibitors of larval lipid processing in zebrafish, primary screen, whole organism, PED6 fluorescence, gall bladder and intestine (AID 686;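 active = a full or partial loss of lipid-probe fluorescence in the fish gall bladder, intestine or both, judged by eye; inactive = no fluorescence loss, or compound toxic to the fish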;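 note: signal comes from phospholipase A2 cleavage of quenched PED6 carried via bile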). Conditions: Zebrafish larvae PED6 lipid processing, fluorescence scoring; screened at 20 µM (by protocol). A digest of the protocol: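 Doses: 20 µM single dose. Test system: live zebrafish larvae aged 5-7 days, whole organism. Quantity: five larvae per well. Measured by: By-eye fluorescence microscopy. Reagent: ingested quenched lipid PED6 at 100 nM. Read-out: visual per-well fluorescence inhibition score. Times: overnight exposure of larvae to compound plus PED6.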

Experiment [9] can be described thus: inhibitors of Chlamydomonas gravitaxis, primary screen, whole organism, Chlamydomonas reinhardtii, WT vs cilia-less mutant, absorbance, 96-well (AID 463189;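 active = inhibition at or above 50% relative to wild type and mutant plate controls; inactive = inhibition below 50%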;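 note: 0% = wild type cc124 cells in DMSO and 100% = ciliumless bld1 mutant cells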). The note with it: OD600 absorbance, 2 days, at 10 µM, stronger effect = higher value.
Where [10] appears, read: measured here: cell density z-score.
The mark [11] stands for this setting: measured here: nuclear c-Myc green intensity z-score.
Where [12] appears, read: measured here: nuclear pErk red intensity z-score, stronger effect = higher value.

The structures appear in SMILES notation. Activity calls are given as the source filed them.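 Rule for the calls, unless noted: active = fluorescence slope after compound addition differing from the mean of all screened samples at 99.7% confidence, in either direction; inactive = the rest.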

As usually defined, the inhibition is the drop in the measured response relative to a control, in per cent.

Chain of Voltage-gated potassium channel subunit beta-2 (Rattus norvegicus) (P62483 whole entry, looked up): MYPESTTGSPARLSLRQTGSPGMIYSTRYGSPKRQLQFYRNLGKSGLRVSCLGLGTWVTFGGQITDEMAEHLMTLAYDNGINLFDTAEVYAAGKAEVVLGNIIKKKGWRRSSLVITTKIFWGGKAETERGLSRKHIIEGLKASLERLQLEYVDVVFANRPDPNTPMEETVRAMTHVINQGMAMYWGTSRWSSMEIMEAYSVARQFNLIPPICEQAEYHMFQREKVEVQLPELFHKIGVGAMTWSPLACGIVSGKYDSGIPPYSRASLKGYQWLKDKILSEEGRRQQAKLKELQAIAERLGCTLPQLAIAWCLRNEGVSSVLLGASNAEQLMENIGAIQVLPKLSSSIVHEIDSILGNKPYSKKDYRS
Chain of Dual specificity protein phosphatase 6 (Homo sapiens) (Q16828 whole entry, looked up): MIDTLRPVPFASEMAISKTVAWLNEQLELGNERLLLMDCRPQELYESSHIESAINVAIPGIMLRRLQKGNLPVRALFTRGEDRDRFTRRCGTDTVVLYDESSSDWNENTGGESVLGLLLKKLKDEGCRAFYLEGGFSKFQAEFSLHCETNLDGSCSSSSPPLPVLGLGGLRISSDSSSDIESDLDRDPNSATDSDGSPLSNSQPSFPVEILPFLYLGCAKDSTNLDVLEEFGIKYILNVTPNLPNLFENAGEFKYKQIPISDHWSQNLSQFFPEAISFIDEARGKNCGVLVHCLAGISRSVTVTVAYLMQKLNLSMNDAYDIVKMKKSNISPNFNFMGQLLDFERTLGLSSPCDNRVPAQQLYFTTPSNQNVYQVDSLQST
Chain of Alpha-2C adrenergic receptor (Homo sapiens) (P18825 whole entry, looked up): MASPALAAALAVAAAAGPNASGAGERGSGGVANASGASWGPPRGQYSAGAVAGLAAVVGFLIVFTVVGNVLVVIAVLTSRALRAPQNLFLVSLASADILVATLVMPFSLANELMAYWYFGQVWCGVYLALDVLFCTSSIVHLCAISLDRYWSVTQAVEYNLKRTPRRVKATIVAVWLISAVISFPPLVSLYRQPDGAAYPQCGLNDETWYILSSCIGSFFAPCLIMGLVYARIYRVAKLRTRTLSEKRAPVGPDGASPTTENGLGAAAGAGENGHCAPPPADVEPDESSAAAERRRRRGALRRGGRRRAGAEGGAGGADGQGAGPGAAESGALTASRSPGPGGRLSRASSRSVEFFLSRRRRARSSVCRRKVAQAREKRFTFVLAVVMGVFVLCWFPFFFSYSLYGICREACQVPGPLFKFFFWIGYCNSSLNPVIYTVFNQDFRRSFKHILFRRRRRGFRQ

In the case of `Cc1cc(=O)n2[nH]cnc2n1`, the cell count in experiment [1] came to 517. In addition, the inhibition in [1] was -4.6% (inactive); in experiment [2], -138% (inactive); in [4], 5.57% (inactive); in experiment [9] it was -0.839% (inactive). Also, the nuclei count in experiment [2] came out at 125%. Moreover, the figures for the z-score in [3] (setting [10]), in experiment [3] (setting [11]) and in experiment [3] (setting [12]) were 1.56, -0.453 and -0.845, respectively. For the same compound, in [5], the fluorescence slope was -0.502 (inactive). Also, the NADPH fluorescence slope in experiment [6] is -0.000147 (inactive). Also, the slope in [7] is 0.00471 (inactive). In addition, in experiment [8], the compound was called inactive.
For the compound `CCCc1nn(C)c2c1C(c1cccnc1)C(C#N)=C(N)O2` (centres undefined), the cell count in experiment [1] worked out at 521. For the same compound, the inhibition was -5.3% (inactive) in [1], -50.3% (inactive) in experiment [2], 9.61% (inactive) in experiment [4] and 14.7% (inactive) in [9]. In addition, the nuclei count in experiment [2] was found to be 183%. Also, the z-score in [3] (setting [10]) is 0.834; in [3] (setting [11]), 0.991; in experiment [3] (setting [12]) it was -0.817. Further, the fluorescence slope in [5] is -0.274 (inactive). Also, the NADPH fluorescence slope in experiment [6] is 4.2e-08 (inactive). The slope in [7] was 0.00487 (inactive). For the same compound, in experiment [8], the compound was classed as inactive.
Consider `CCOC(=O)c1c(CNCCN(CC)CC)n(C)c2cc(Br)c(OC)cc12`, for which the cell count in experiment [1] was determined as 321. Also, the inhibition in experiment [1] was 3.8% (inactive); in experiment [2], -25% (inactive); in experiment [4] it was 1.75% (inactive); in experiment [9], 28.1% (inactive). The same compound displayed a nuclei count in experiment [2] of 77.4%. Further, the results for the z-score in experiment [3] (setting [10]), in [3] (setting [11]) and in experiment [3] (setting [12]) were -0.115, 0.118 and -0.0858, respectively. The fluorescence slope in [5] is -0.439 (inactive). Besides, in [6], the NADPH fluorescence slope is -8.8e-06 (inactive). Further, the slope in experiment [7] was 0.00617 (inactive). Besides, the outcome in experiment [8] was inactive.
Consider `CCOC(=O)c1c(N)sc2c1CCC1C(=O)N(C3CCCCC3)C(=O)C21` (centres undefined), for which, in [1], the cell count amounted to 593. Moreover, the inhibition in [1] is -15.5% (inactive); in [2] it was -59.6% (inactive); in experiment [4] it was -11% (inactive); in experiment [9], -3.12% (inactive). Further, in experiment [2], the nuclei count was determined as 170%. For the same compound, the z-score in experiment [3] (setting [10]) was -0.619; in experiment [3] (setting [11]), -0.159; in experiment [3] (setting [12]), 0.799. The fluorescence slope in [5] is -0.362 (inactive). Besides, in experiment [6], the NADPH fluorescence slope is -3.1e-06 (inactive). In addition, the slope in experiment [7] was 0.0048 (inactive). Besides, the call in [8] was inactive.
With `O=S(=O)(c1ccc(Cl)cc1)N1CCC(N2CCCCCC2)CC1`, the cell count in [1] is 450. The inhibition is -23.8% (inactive) in experiment [1], -135% (inactive) in experiment [2], 11% (inactive) in experiment [4] and 121% (active) in experiment [9]. Moreover, the nuclei count in experiment [2] was 160%. Also, the z-score is -0.279 in experiment [3] (setting [10]), -1.42 in [3] (setting [11]) and 0.26 in experiment [3] (setting [12]). For the same compound, in experiment [5], the fluorescence slope is -0.321 (inactive). In addition, the NADPH fluorescence slope in experiment [6] is 6.3e-06 (inactive). Also, in experiment [7], the slope was 0.0047 (inactive). The call in experiment [8] was inactive.
As for `Cc1c(NS(=O)(=O)c2cccc3nsnc23)c(=O)n(-c2ccccc2)n1C`, the cell count in experiment [1] is 549. Further, the inhibition in experiment [1] is -1.1% (inactive); in experiment [2] it was -51.8% (inactive); in experiment [4], -6.06% (inactive); in experiment [9], -6.26% (inactive). The nuclei count in experiment [2] amounted to 154%. Besides, the z-score was 0.537 in [3] (setting [10]), 0.599 in [3] (setting [11]) and -0.221 in [3] (setting [12]). In addition, in experiment [5], the fluorescence slope was -0.499 (inactive). For the same compound, the NADPH fluorescence slope in experiment [6] was -3.8e-05 (inactive). Besides, in [7], the slope is 0.00709 (inactive). The result in [8] was inactive.
In the case of `COc1ccc(OC)c(C(O)c2coc3ccc(O)c(CN4CCOCC4)c23)c1` (centres undefined), in experiment [1], the cell count worked out at 395. Moreover, the inhibition is -2.4% (inactive) in [1], -6.2% (inactive) in experiment [2], 1.42% (inactive) in experiment [4] and 36.3% (inactive) in experiment [9]. The same compound yielded a nuclei count in [2] of 142%. Further, the z-score in [3] (setting [10]) is -0.303; in experiment [3] (setting [11]) it was 0.452; in experiment [3] (setting [12]), 0.346. The fluorescence slope in experiment [5] was -0.45 (inactive). Also, the NADPH fluorescence slope in [6] is -6.9e-05 (inactive). Moreover, the slope in [7] was 0.00476 (inactive). In experiment [8], the call was inactive.
On to `COc1ccc(S(=O)(=O)N2CCC(N3CCCCC3)CC2)cc1`, for which the cell count in [1] came out at 454. For the same compound, the inhibition is -22.7% (inactive) in experiment [1], -217% (inactive) in experiment [2], 29.3% (inactive) in experiment [4] and 68% (active) in experiment [9]. In experiment [2], the nuclei count came out at 148%. Besides, the z-score in experiment [3] (setting [10]) is 0.445; in experiment [3] (setting [11]) it was -1.43; in experiment [3] (setting [12]) it was -2.35. Further, the fluorescence slope in experiment [5] was -0.314 (inactive). The NADPH fluorescence slope in [6] is -2e-05 (inactive). For the same compound, the slope in experiment [7] was 0.00443 (inactive). The outcome in [8] was inactive.
As to `Cc1ccc2[nH]c3c(c2c1)CN(C(=O)CN1CCN(c2ccccn2)CC1)CC3`, in experiment [1], the cell count is 563. The inhibition was -9% (inactive) in experiment [1], -69.3% (inactive) in [2], 4.72% (inactive) in [4] and 10.4% (inactive) in [9]. Besides, in experiment [2], the nuclei count worked out at 144%. The figures for the z-score in experiment [3] (setting [10]), in experiment [3] (setting [11]) and in [3] (setting [12]) were -1.22, -0.583 and -0.448, respectively. Further, the fluorescence slope in [5] was -0.453 (inactive). In addition, in [6], the NADPH fluorescence slope was -0.000143 (inactive). Moreover, in [7], the slope is 0.00579 (inactive). For the same compound, the call in experiment [8] was inactive.
`Cc1nc(SCC(=O)c2ccccc2)c(C#N)c(-c2ccco2)c1C(=O)NCc1ccco1`: in experiment [1], the cell count turned out to be 391. The inhibition was 0.8% (inactive) in [1], 17.3% (inactive) in experiment [2], 11.4% (inactive) in experiment [4] and 10.9% (inactive) in [9]. The same compound had a nuclei count in experiment [2] of 138%. The z-score is 0.205 in experiment [3] (setting [10]), -0.115 in [3] (setting [11]) and 1.15 in [3] (setting [12]). For the same compound, the fluorescence slope in [5] was -0.39 (inactive). Besides, the NADPH fluorescence slope in [6] is -0.000131 (inactive). Moreover, the slope in [7] is 0.0062 (inactive). Also, the compound was called inactive in experiment [8].
In the case of `COC(=O)c1ccc(Nc2cc(C)nc(-c3ccccc3O)n2)cc1`, the cell count in experiment [1] was 598. The inhibition in experiment [1] is -2.7% (inactive); in [2], -66.3% (inactive); in experiment [4], 1.9e-07% (inactive); in [9], 17.7% (inactive). In [2], this compound gave a nuclei count of 140%. In addition, the z-score in [3] (setting [10]) was 0.899; in experiment [3] (setting [11]) it was 0.0889; in experiment [3] (setting [12]), -0.242. Besides, the fluorescence slope in [5] was -0.106 (inactive). For the same compound, the NADPH fluorescence slope in experiment [6] was 2.6e-07 (inactive). Further, in [7], the slope was 0.00449 (inactive). For the same compound, the result in experiment [8] was inactive.
For `COc1ccc(C(=O)C(CN2CCCC2)c2ccccc2)cc1` (centres undefined), the cell count in experiment [1] was 653. The inhibition in experiment [1] is -4.3% (inactive); in experiment [2] it was 0.2% (inactive); in experiment [4], 1.75% (inactive); in experiment [9], 5.7% (inactive). In addition, in experiment [2], the nuclei count was determined as 178%. The z-score was -0.885 in experiment [3] (setting [10]), 0.507 in experiment [3] (setting [11]) and 1.21 in experiment [3] (setting [12]). Also, in [5], the fluorescence slope is -0.521 (inactive). Besides, in experiment [6], the NADPH fluorescence slope was -8.7e-05 (inactive). Also, in experiment [7], the slope is 0.00506 (inactive). Moreover, the call in experiment [8] was inactive.
In the case of `Cc1nc2c(c(=O)n1CC1CCCO1)c1nc3ccccc3nc1n2CCC(C)C` (centres undefined), in [1], the cell count amounted to 327. Besides, the inhibition in experiment [1] was -4.1% (inactive); in experiment [2], -30.1% (inactive); in experiment [4], -0.584% (inactive); in experiment [9], 24.8% (inactive). In [2], this compound showed a nuclei count of 177%. For the same compound, the z-score in experiment [3] (setting [10]) is 1.21; in [3] (setting [11]), -0.55; in experiment [3] (setting [12]) it was 1.04. Also, in experiment [5], the fluorescence slope is -0.381 (inactive). Moreover, in experiment [6], the NADPH fluorescence slope was -0.000104 (inactive). Also, in [7], the slope is 0.00821 (inactive). Besides, the compound was called inactive in [8].

The values above are taken from PubChem BioAssay.
